Test results taken from EPA's CvTdb concentration-time database.

Experiments:
Rat [1] = assay: concentration in plasma after dosing; conditions: dosed: Phenolphthalein, 25 mg/kg, iv, Female, F344
Rat [2] = assay: concentration in plasma after dosing; conditions: dosed: Phenolphthalein, 25 mg/kg, iv, Male, F344
Rat [3] = assay: concentration in plasma after dosing; conditions: dosed: Phenolphthalein, 25 mg/kg, iv, Female, F344; remark: listed apart in the source
Rat [4] = assay: concentration in plasma after dosing; conditions: dosed: Phenolphthalein, 25 mg/kg, iv, Male, F344; remark: listed apart in the source
Rat [5] = assay: concentration in plasma after dosing; conditions: dosed: Phenolphthalein, 25 mg/kg, iv, F344
Rat [6] = assay: concentration in plasma after dosing; conditions: dosed: Phenolphthalein, 25 mg/kg, iv, Male, F344; remark: listed apart in the source
Rat [7] = assay: concentration in plasma after dosing; conditions: dosed: Phenolphthalein, 25 mg/kg, iv, Male, F344; remark: listed apart in the source
Rat [8] = assay: concentration in plasma after dosing; conditions: dosed: Phenolphthalein, 25 mg/kg, iv, Male, F344; remark: listed apart in the source
Rat [9] = assay: concentration in plasma after dosing; conditions: 12 h; dosed: Phenolphthalein; 25 mg/kg; iv; Female; F344
Rat [10] = assay: concentration in plasma after dosing; conditions: dosed: Phenolphthalein, 25 mg/kg, iv, Female, F344; remark: listed apart in the source
Rat [11] = assay: concentration in plasma after dosing; conditions: 16 h; dosed: Phenolphthalein; 25 mg/kg; iv; Male; F344
Rat [12] = assay: concentration in plasma after dosing; conditions: dosed: Phenolphthalein, 25 mg/kg, iv, Female, F344; remark: listed apart in the source
Rat [13] = assay: concentration in plasma after dosing; conditions: dosed: Phenolphthalein, 25 mg/kg, iv, Female, F344; remark: listed apart in the source
Rat [14] = assay: concentration in plasma after dosing; conditions: 16 h; dosed: Phenolphthalein; 25 mg/kg; iv; Male; F344; remark: listed apart in the source
Rat [15] = assay: concentration in plasma after dosing; conditions: dosed: Phenolphthalein, 25 mg/kg, iv, Male, F344; remark: listed apart in the source
Rat [16] = assay: concentration in plasma after dosing; conditions: dosed: Phenolphthalein, 25 mg/kg, iv, Female, F344; remark: listed apart in the source
Rat [17] = assay: concentration in plasma after dosing; conditions: dosed: Phenolphthalein, 25 mg/kg, iv, Female, F344; remark: listed apart in the source
Rat [18] = assay: concentration in plasma after dosing; conditions: dosed: Phenolphthalein, 25 mg/kg, iv, Male, F344; remark: listed apart in the source
Rat [19] = assay: concentration in plasma after dosing; conditions: 16 h; dosed: Phenolphthalein; 25 mg/kg; iv; Female; F344
Rat [20] = assay: concentration in plasma after dosing; conditions: dosed: Phenolphthalein, 25 mg/kg, iv, Female, F344; remark: listed apart in the source
Rat [21] = assay: concentration in plasma after dosing; conditions: dosed: Phenolphthalein, 25 mg/kg, iv, Female, F344; remark: listed apart in the source
Rat [22] = assay: concentration in plasma after dosing; conditions: dosed: Phenolphthalein, 25 mg/kg, iv, Male, F344; remark: listed apart in the source
Rat [23] = assay: concentration in plasma after dosing; conditions: dosed: Phenolphthalein, 25 mg/kg, iv, Female, F344; remark: listed apart in the source
Rat [24] = assay: concentration in plasma after dosing; conditions: dosed: Phenolphthalein, 25 mg/kg, iv, Male, F344; remark: listed apart in the source
Rat [25] = assay: concentration in plasma after dosing; conditions: dosed: Phenolphthalein, 25 mg/kg, iv, Female, F344; remark: listed apart in the source
Rat [26] = assay: concentration in plasma after dosing; conditions: dosed: Phenolphthalein, 25 mg/kg, iv, Male, F344; remark: listed apart in the source
Rat [27] = assay: concentration in plasma after dosing; conditions: dosed: Phenolphthalein, 25 mg/kg, iv, Female, F344; remark: listed apart in the source
Rat [28] = assay: concentration in plasma after dosing; conditions: dosed: Phenolphthalein, 25 mg/kg, iv, Male, F344; remark: listed apart in the source
Rat [29] = assay: concentration in plasma after dosing; conditions: dosed: Phenolphthalein, 25 mg/kg, iv, Male, F344; remark: listed apart in the source
Rat [30] = assay: concentration in plasma after dosing; conditions: dosed: Phenolphthalein, 25 mg/kg, iv, Female, F344; remark: listed apart in the source
Rat [31] = assay: concentration in plasma after dosing; conditions: dosed: Phenolphthalein, 25 mg/kg, iv, Male, F344; remark: listed apart in the source
Rat [32] = assay: concentration in plasma after dosing; conditions: 16 h; dosed: Phenolphthalein; 25 mg/kg; iv; Female; F344; remark: listed apart in the source
human = assay: concentration in expired air after dosing; negative times count back from the end of exposure; conditions: dosed: vinyl chloride, 2.5 ppm, inhalation
Procedure, shortened: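 Points were largely digitised from plot screenshots with WebPlotDigitizer or otherwise copied from tables, and they remain in the units each source reported. They come from published in vivo toxicokinetic studies and two structured collections. Sampling and analytical methods follow each source and were often not reported.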

O=C1OC(c2ccc(O)cc2)(c2ccc(O[C@@H]3O[C@H](C(=O)O)[C@@H](O)[C@H](O)[C@H]3O)cc2)c2ccccc21 (some centres undefined) [Phenolphthalein Glucuronide]
Conditions | concentration in plasma [ng/mL]
Rat [1], 5 h | 16900
Rat [1], 10 h | 13300
Rat [2], 1 h | 18700
Rat [2], 6 h | 10700
Rat [3], 2.5 min | 15100
Rat [3], 20 h | 9500
Rat [4], 3 h | 6590
Rat [4], 12 h | 17300
Rat [6], 4 h | 8240
Rat [6], 7 h | 14400
Rat [7], 5 h | 10900
Rat [7], 10 h | 10700
Rat [8], 2 h | 7950
Rat [8], 8 h | 9110
Rat [10], 5 h | 16500
Rat [10], 10 h | 11300
Rat [12], 5 min | 69000
Rat [12], 24 h | 14700
Rat [13], 1 h | 22300
Rat [13], 6 h | 8560
Rat [15], 1 h | 19000
Rat [15], 6 h | 35900
Rat [16], 2 h | 14600
Rat [16], 8 h | 17000
Rat [17], 4 h | 18400
Rat [17], 7 h | 19500
Rat [18], 5 h | 8040
Rat [18], 10 h | 11300
Rat [20], 2 h | 16300
Rat [20], 8 h | 22700
Rat [21], 5 min | 3250
Rat [21], 24 h | 5140
Rat [22], 2.5 min | 2320
Rat [22], 20 h | 8550
Rat [23], 2.5 min | 10400
Rat [23], 20 h | 8670
Rat [24], 5 min | 23700
Rat [24], 24 h | 6100
Rat [25], 1 h | 9080
Rat [25], 6 h | 15200
Rat [26], 3 h | 32000
Rat [26], 12 h | 10500
Rat [27], 3 h | 39000
Rat [27], 12 h | 18000
Rat [28], 2 h | 22600
Rat [28], 8 h | 18600
Rat [29], 4 h | 23300
Rat [29], 7 h | 13100
Rat [30], 4 h | 14000
Rat [30], 7 h | 13700
Rat [31], 5 min | 21100
Rat [31], 24 h | 5330

concentration in plasma [ng/mL], Rat [5]
Conditions | Female | Male
1 h | 6220 | 13200
2 h | 22800 | 1490
2.5 min | 26600 | 4740
3 h | 47900 | 7190
4 h | 50600 | 4000
5 h | 17900 | 2270
5 min | 49000 | 22300
6 h | 18700 | 11800
7 h | 35300 | 4350
8 h | 16900 | 3650
10 h | 11900 | 5440
12 h | 24900 | 8240
16 h | 8190 | 9210
20 h | 16200 | 8080
24 h | 9270 | 6210

Conditions | concentration in plasma [ng/mL]
Rat [9] | 14800
Rat [11] | 37500
Rat [14] | 7180
Rat [19] | 8150
Rat [32] | 21500

C=CCl [vinyl chloride]
concentration in expired air [ppm], human
Conditions | duration: 0.25 hr | duration: 0.5 hr
2 s | 1.88 | –
4 min | 0.0581 | –
31 s | 0.564 | –
60 s | – | 0.375
64 s | 0.271 | –
121 s | 0.13 | 0.217
179 s | – | 0.198
180 s | 0.118 | –
237 s | – | 0.156
298 s | – | 0.145
299 s | 0.0432 | –

concentration in expired air [ppm], human, during exposure
Conditions | duration: 0.25 hr | duration: 0.5 hr
-299 s | 1.81 | –
-298 s | – | 1.63
-241 s | – | 1.74
-238 s | 1.84 | –
-180 s | 1.88 | –
-122 s | – | 1.77
-119 s | 1.84 | –
-61 s | – | 1.7
-59 s | 1.96 | –
-11 min | 1.68 | 1.81
-8 min | 1.64 | –
-7 min | – | 1.7
-3 min | – | 1.79
-0.4831 h | – | 1.29
-0.4663 h | – | 1.4
-0.4502 h | – | 1.63
-0.4157 h | – | 1.7
-0.3827 h | – | 1.77
-0.3489 h | – | 1.79
-0.316 h | – | 1.77
-0.2823 h | – | 1.86
-0.2493 h | – | 1.45
-0.2413 h | 0.701 | –
-0.2343 h | 1.27 | –
-0.224 h | 1.59 | –
-0.2163 h | – | 1.86
-0.2158 h | 1.57 | –
-0.2001 h | 1.62 | –
-0.1659 h | 1.79 | –
-0.1496 h | – | 1.7
-0.1491 h | 1.72 | –
-0.1161 h | 1.84 | –
-0.1003 h | 1.79 | –
-0 s | – | 1.57
